Reference: the EternaBench riboswitch data

Tested on: MS2 coat protein
Test: apparent Kd, MS2 coat protein; higher = weaker binding; RNA-MaP array
Method in brief: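 RNA designs were transcribed from sequenced DNA templates on an Illumina sequencing chip and then incubated at room temperature with fluorescently labeled MS2 coat protein at 1.5 nM to 3 μM, with or without input ligand, in Tris-HCl pH 7.5 buffer containing KCl, MgCl2, BSA, DTT, tRNA and Tween20. Incubation lasted 0.8–1.5 h at the lowest protein concentrations and 10–20 min at the highest. Apparent Kd is the median of binding-curve fits made for each cluster. Designs measured on fewer than 10 clusters were excluded.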

[1] = designed as: OFF switch for flavin mononucleotide, no ligand
[2] = ligand present: flavin mononucleotide, designed as: OFF switch for flavin mononucleotide
[3] = designed as: ON switch for flavin mononucleotide, no ligand
[4] = ligand present: flavin mononucleotide, designed as: ON switch for flavin mononucleotide
[5] = designed as: ON switch for theophylline, no ligand
[6] = ligand present: theophylline, designed as: ON switch for theophylline
[7] = designed as: OFF switch for theophylline, no ligand
[8] = ligand present: theophylline, designed as: OFF switch for theophylline
[9] = designed as: ON switch for tryptophan, no ligand
[10] = ligand present: tryptophan, designed as: ON switch for tryptophan

Q: What does the source list for “CGGUGACAUGAGGAUCACCCAUGUAAGGAUAUACCGGUUGAAGAUAAUAGCGACGGCGGAAGAAGGUACCUACA”?
A: apparent Kd [1]: 32 nM; apparent Kd [2]: 25.9 nM

Q: “UAUAAGGAAGGAUAUAGGCUGCAAAACAUGAGGAUCACCCAUGUGAACCGACGACGCCAACUAGAAGGUCCCUAUG” was tested. Which “apparent Kd” value [1] did it give?
A: The value was 13.5 nM.

Q: What about the “apparent Kd” value [2] of the same sequence?
A: The value was 12.9 nM.

Q: Which “apparent Kd” value [3] does the source give for “UAGCGACAUGAGGAUCACCCAUGUCCCGGCUACUAAGGAUAUGCAGUGAUUGAAAGGAAGGCAGAAGGUAGUGCAG” here?
A: The value was 25.3 nM.

Q: What about the “apparent Kd” value [4] of the same sequence?
A: The value was 12.7 nM.

Q: What does the source list for “GUAAACGCCACAGGAUAUUGGCAGAAUAAGGAGCAAGAAGGGUGGGAUAGAAUCACGUGAACAUGAGGAUCACCCAUGUGUGGA”?
A: apparent Kd [3]: 55.3 nM; apparent Kd [4]: 38 nM

Q: Which “apparent Kd” value [1] does the source give for “CAUACAUAACAUGAGGAUCACCCAUGUGACUCACUCUGAAAGCAGGAUAUAUUCGGUAAGCUACGAUAGAAGGGCUAUGCGUAA” here?
A: Its value is 42.2 nM.

Q: What about the “apparent Kd” value [2] of the same sequence?
A: The value was 31.3 nM.

Q: What does the source list for “UUAGCACAUGAGGAUCACCCAUGUCUCGAUACCAGAUAAGUUCCGAUCCCUUGGCAGCGACAAGCUUGCAAACUGCGACUAUUCU”?
A: apparent Kd [5]: 24.7 nM; apparent Kd [6]: 25 nM

Q: What does the source list for “GGAAUCGGAUUAGAGGAUAUCGAUCUGUUAACAUGAGGAUCACCCAUGUGGACGCUUCAUUCGAACGAGAAGGCUAGAUGGACACC”?
A: apparent Kd [3]: 23.8 nM; apparent Kd [4]: 16.8 nM

Q: How did the “apparent Kd” value [1] turn out when “CGCCCGAAAGGAUAUACAUGAGGAUCACCCAUGUUUCUAGCAAAAUGACCCUCAAUUCGUAGAAGGUUCCGAGU” was run?
A: The value was 32.6 nM.

Q: And the “apparent Kd” value [2]?
A: Its value is 36.1 nM.

Q: Which results are given for “CGUAAACAUGAGGAUCACCCAUGUGAUGAUACCAGCACGAUUAACUGCCCUUGGCAGCAUGUAUUGUACGACUUAUUGCCCAUCG”?
A: apparent Kd [5]: 14.8 nM; apparent Kd [6]: 16.8 nM

Q: How did the “apparent Kd” value [7] turn out when “GCCAAAAUACCCGAUACCAGUAUUAAUAGCACAACCUCACACAUGAGGAUCACCCAUGUAUACCCUUGGCAGCGGCCUAACAUAA” was run?
A: Its value is 36.9 nM.

Q: What about the “apparent Kd” value [8] of the same sequence?
A: Its value is 102 nM.

Q: With “UUUCAAGUAUCGGCCGCCACUCUAGUUGGUUGUUCAAUCCGAUUACAUGAGGAUCACCCAUGUCUGAGGACCGGGAUAAAGUAAU” as the sequence, how does the “apparent Kd” value [9] read?
A: Its value is 26.1 nM.

Q: What about the “apparent Kd” value [10] of the same sequence?
A: Its value is 31.8 nM.

Q: “GCUAUAUUUGAGAAGGGAGGAUGCUUCACAGAGCUUAGACCAGACAUGAGGAUCACCCAUGUGCCUCAGGAUAUCAAUAUCGAU” was tested. Which “apparent Kd” value [3] did it give?
A: Its value is 27.3 nM.

Q: What about the “apparent Kd” value [4] of the same sequence?
A: The value was 8.5 nM.

Q: Which results are given for “AAACUGAUCUUCAGGAGUCACUAUAUCUCCCGAGGACCGGUACGGCCGCCACUCGAACGUUUACAUGAGGAUCACCCAUGUGACU”?
A: apparent Kd (designed as: OFF switch for tryptophan, no ligand): 14.8 nM; apparent Kd (ligand present: tryptophan, designed as: OFF switch for tryptophan): 19.6 nM

Q: Which results are given for “UCGAUGGUACCCGAUACCAGCAAUACAUCACAGACCUGAUACAUGAGGAUCACCCAUGUGUGCCCUUGGCAGCGGGUCCUGAAAA”?
A: apparent Kd [7]: 17.8 nM; apparent Kd [8]: 38.1 nM

Q: Which “apparent Kd” value [9] does the source give for “CGCGAGACGGCGGCCGCCACUUGUUGUUGGAAACUCGAGUUACAUGAGGAUCACCCAUGUCCUUAAAGGACCGGGCCGUAAGUAA” here?
A: The value was 226 nM.

Q: And the “apparent Kd” value [10]?
A: The value was 164 nM.

Q: For “UGGCUUGAAGGAUAUACAUGAGGAUCACCCAUGUAUCGCUAAAAGAGAAAUCCAUAAUGUAGAAGGUCAUCCCA”, which “apparent Kd” value [1] is on record?
A: The value was 8.91 nM.

Q: And the “apparent Kd” value [2]?
A: Its value is 12 nM.

Q: “UAAGUUUUAGAGAAGGCCUGGAAUUGCUGUGCAGGAGGAUAUCUGGGACAUGAGGAUCACCCAUGUAGCCGCUAAGCGUAAGGG” was tested. Which “apparent Kd” value [1] did it give?
A: The value was 46.6 nM.

Q: What about the “apparent Kd” value [2] of the same sequence?
A: Its value is 83.1 nM.

Q: For “GAUUGCGGUGUGAGGAUAUCUGUUUAACAAAAGCCAGAGAAGGCACAUGAGGAUCACCCAUGUAGAUGCCGGCC”, which “apparent Kd” value [1] is on record?
A: Its value is 8.38 nM.

Q: And the “apparent Kd” value [2]?
A: The value was 10.5 nM.

Q: For “UAAGAAGUCCAGAAGGUAGCCCUACCGUACAGCUAAGGAUAUGGCUCACCGGUUUCAACAUGAGGAUCACCCAUGUCCUCCCGG”, which “apparent Kd” value [3] is on record?
A: The value was 55.9 nM.

Q: And the “apparent Kd” value [4]?
A: Its value is 36.3 nM.

Q: “ACCUAUACUCCAGGAUAUCAAGACCGAUGACAUGAGGAUCACCCAUGUCAAUCAAAACCAUGACGUGAGAAGGGGAGGCUCGUC” was tested. Which “apparent Kd” value [3] did it give?
A: Its value is 6.5 nM.

Q: And the “apparent Kd” value [4]?
A: The value was 6.05 nM.

Q: How did the “apparent Kd” value [3] turn out when “CUUGUACAUGAGGAUCACCCAUGUGUCCGUAUCAAAGGAUAUAGCAUAUUCGCAGUGGUGCUAGAAGGUUGUAUAC” was run?
A: The value was 20.9 nM.

Q: And the “apparent Kd” value [4]?
A: Its value is 10.5 nM.

Q: What does the source list for “UGCCUCCAGCGAGGAUAUAUGUAGAGAUACACCAUAGAAGGCGCUGUAGUGGAACAUGAGGAUCACCCAUGUGACCUCGCCCGG”?
A: apparent Kd [1]: 13.2 nM; apparent Kd [2]: 17.6 nM

Q: For “CAUACGCCGCAGAAGGAGUCGAGUCCGUUUCAACUAGGAUAUGCCAGAACAUGAGGAUCACCCAUGUUGCGGGUGCAGCUCAAU”, which “apparent Kd” value [1] is on record?
A: The value was 37.8 nM.

Q: And the “apparent Kd” value [2]?
A: The value was 38.9 nM.

Q: With “ACCGUGUCAGGAUAUCGGGUAUUCUUCCGUAUAAUACCAGCCGAGAAGGGACAUGAGGAUCACCCAUGUGGACA” as the sequence, how does the “apparent Kd” value [1] read?
A: The value was 33.2 nM.

Q: And the “apparent Kd” value [2]?
A: Its value is 57.8 nM.
